ChEMBL document CHEMBL1140722, “Inhibition of adenosine deaminase by analogues of adenosine and inosine, incorporating a common heterocyclic base, 4(7)-amino-6(5)H-imidazo[4,5-d]pyridazin-7(4)one” (J Med Chem, 2008)

How the values were obtained:
MCF7 = test: Cytotoxicity against human MCF7 cells after 5 days by MTT assay; assay type: functional, cell-based; details: MCF7, 120 h
Procedure, shortened: (§1)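 Cells seeded at 2000/well in complete RPMI1640 and left to attach overnight at 37 °C in 5% CO2. Drug added from 20 mM DMSO stocks, final 0.0001–100 µM, eight replicates each. Exposure was continuous for 5 days, then MTT added and formazan read at 550 nm. IC50 and IC100 taken against vehicle controls and day-0 growth. Three independent experiments.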

Adenosine deaminase = target: T1, Adenosine deaminase (Bos taurus, UniProt P56658); test: Inhibition of calf intestine adenosine deaminase
T1 sequence (P56658 whole entry): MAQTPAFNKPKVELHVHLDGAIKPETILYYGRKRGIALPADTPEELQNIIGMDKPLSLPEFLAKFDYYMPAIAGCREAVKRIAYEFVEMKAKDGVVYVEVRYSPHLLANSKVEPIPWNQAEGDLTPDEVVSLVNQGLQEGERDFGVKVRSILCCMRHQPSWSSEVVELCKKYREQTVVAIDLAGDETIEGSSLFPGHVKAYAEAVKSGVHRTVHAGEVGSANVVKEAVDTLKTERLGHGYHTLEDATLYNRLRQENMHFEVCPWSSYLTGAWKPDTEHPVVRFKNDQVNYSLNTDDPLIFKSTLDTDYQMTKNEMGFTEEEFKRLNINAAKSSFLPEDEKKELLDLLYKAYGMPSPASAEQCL
Procedure, shortened: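 Calf intestine ADA, 2 × 10-3 unit per assay, at 25 °C and pH 7.4. Adenosine hydrolysis to inosine followed as change in optical density per unit time at 265 nm. Seven adenosine concentrations from 30 to 60 µM were run at each inhibitor level of 5 or 15 µM. Ki derived from Lineweaver–Burk plots (1/V vs 1/S).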

[1] = Cytotoxicity against human MCF10A cells after 5 days by MTT assay; assay type: cell-based; details: MCF-10A, 120 h; procedure, shortened: as §1

Row | Ki (Adenosine deaminase) | SMILES | IC50 (MCF7) | IC50 [1]
1 | 51.4 µM | Nc1n[nH]c(=O)c2ncn([C@@H]3O[C@H](CO)[C@@H](O)[C@H]3O)c12 | 23.5 µM | 82.5 µM
2 | 10.6 µM | Nc1n[nH]c(=O)c2c1ncn2[C@@H]1O[C@H](CO)[C@@H](O)[C@H]1O | 27.5 µM | 82.5 µM
3 | 52 µM | Nc1n[nH]c(=O)c2ncn([C@H]3C[C@H](O)[C@@H](CO)O3)c12 | 97.5 µM | > 100 µM

The next lines start with the compound.

Row | SMILES | Ki (Adenosine deaminase) | IC50 (MCF7) | IC50 [1]
4 | Nc1n[nH]c(=O)c2c1ncn2[C@H]1C[C@H](O)[C@@H](CO)O1 | 12.1 µM | > 100 µM | > 100 µM
5 | N/N=C(\N)c1c(C(=O)NN)ncn1[C@@H]1O[C@H](CO)[C@@H](O)[C@H]1O | 26.5 µM | – | –
